Bioassay records as filed in PubChem.
A selection: hits, their analogues and other compounds. The true share with any hit is near 0.7%.
RAD52 inh: inhibitors of human RAD52 DNA annealing. inhibition, % at 18.7 µM. AID 651710. 360,000 tested, 0.46% active. recombinant RAD52 DNA annealing, FRET fluorescence;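 active means every replicate showing at least 50% inhibition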
Target sequence (P43351 whole entry, looked up): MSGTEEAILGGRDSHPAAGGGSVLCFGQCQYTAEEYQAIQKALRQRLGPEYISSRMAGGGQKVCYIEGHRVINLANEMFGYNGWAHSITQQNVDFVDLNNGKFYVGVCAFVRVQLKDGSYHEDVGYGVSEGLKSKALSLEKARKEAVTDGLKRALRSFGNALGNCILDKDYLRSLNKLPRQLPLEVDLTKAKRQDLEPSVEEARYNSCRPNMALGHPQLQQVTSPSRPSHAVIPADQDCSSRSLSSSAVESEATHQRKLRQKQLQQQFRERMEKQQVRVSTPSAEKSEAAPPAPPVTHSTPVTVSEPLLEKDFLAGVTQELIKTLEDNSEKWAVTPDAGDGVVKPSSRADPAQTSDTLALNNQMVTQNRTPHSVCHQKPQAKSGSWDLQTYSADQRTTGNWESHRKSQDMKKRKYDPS
N-glyco inh: N-linked glycosylation inhibition | D54 ERlucT glycosylation luciferase reporter, 24 h; percent of 100 nM tunicamycin response | reporter increase, % at 12.5 µM | 360,000 tested, 0.23% active | AID 588692;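 active means mean luciferase reporter signal, scaled so untreated is 0 and the glycosylation-blocking control 100, at or above a set limit in every replicate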;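 further: luciferase carries N-glycosylation sites so blocking glycosylation raises the light; 0% = median of neutral control wells and 100% = median of 100 nM tunicamycin wells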
FN deposition inh: fibronectin deposition inhibition. AH1F fibroblasts, Alexa488-fibronectin deposition fluorescence, overnight. inhibition, % at 12.6 µM. 350,000 tested, 0.086% active. AID 743247;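 active means mean inhibition across replicates of 30% or more, regardless of how many single replicates reach that level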;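 further: positive control wells lacked labelled fibronectin entirely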
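Material: AH1F fibroblast monolayer depositing Alexa488-labelled fibronectin into matrix | Input: 10000 AH1F cells/well | Medium: DMEM plus 2% serum, read in PBS | Reagent: Alexa488-fibronectin, 24 nM final in well | Compound dosing: One dose per compound, pinned | Schedule: 1 h adhesion, overnight exposure | Measured by: Fluorescence at 485 nm excitation, 525 nm emission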
CaV13 ICDI inh: Primary screen for inhibitors of IQ motif and Ca2+-dependent inactivation inhibitor domain binding in CACNA1D, Förster resonance energy transfer in living cells, …; HEK cells, CFP/YFP FRET ICDI-IQ, plate reader, 10 min; percent FRET-ratio fall versus neutral wells; inhibition, % at 12.3 µM; 340,000 tested, 0.098% active; AID 743397;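 active means mean replicate inhibition of at least 30% and at least 1% of replicates passing that level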;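 further: 0% = median of the neutral control wells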
RAD54 branch: blocks human RAD54 Holliday junction branch migration; Q92698; FAM/BHQ fluorescence; inhibition, % at 10.4 µM; 360,000 tested, 0.14% active; AID 602329;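 active means mean normalized replicate activity at least 40 and at least half of replicates scoring 40 or more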;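 further: 0% = median of neutral control wells and 100% = median of positive control wells; inhibitors cause a drop in the FAM fluorescence signal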
* marks the source's active call; other numbers are inactive results; nt = no result shown; ! = not confirmed by another sample.

SMILES	RAD52 inh	N-glyco inh	FN deposition inh	CaV13 ICDI inh	RAD54 branch
COc1ccc(-c2ccc3c(c2)[C@@H]2[C@@H](CCN2C(=O)C2CC2)[C@@H](CO)N3C)cc1	68*	nt	7	nt	10
CCN1CCN(CCCNC(=O)c2ccc3c(c2)NC(=O)/C(=C\c2cccc(C)c2)S3)CC1	44	-11	11	-7	66*
COc1ccccc1CCC(=O)Nc1ccc2c(c1)c(=O)n(C)n2-c1cccs1	-11	34*	13	-5	4
CCCNC(=O)C[C@@H]1CC[C@@H]2[C@H](COC[C@H](O)CN2C(=O)c2cccnc2)O1	-4	nt	-7	nt	-1
C1=C2C[N+]3(CCCC3)CC2Cc2ccc3ccccc3c21 (stereo not drawn)	23	4	nt	-5	54*
C[C@@H]1CN([C@@H](C)CO)C(=O)c2cc(NC(=O)Cc3ccccc3)ccc2O[C@@H](C)CCCCO[C@@H]1CN(C)S(=O)(=O)c1ccc(Cl)cc1	0	nt	nt	nt	0
COc1ccc(C#Cc2ccc3c(c2)[C@H]2[C@H](CCN2C(=O)c2ccncc2)[C@H](CO)N3)cc1	nt	nt	8	nt	1
CCn1c2ccccc2c2cc(NC(=O)c3cc(OC)c(OC)c(OC)c3)ccc21	-8	27*	nt	-6	5
O=C(C[C@H]1CC[C@H]2[C@@H](COC[C@H](O)CN2C(=O)Nc2ccccc2)O1)NCc1ccncn1	-6	nt	3	nt	4
COc1cc(C2c3[nH]c4ccccc4c3CC3COC(=O)N32)cc(OC)c1O (stereo not drawn)	-5	36*	4	-6	nt
CCN(CC)CCNC(=O)c1ccc(NC(=O)/C=C/c2cc(OC)c(OC)c(OC)c2)cc1	24	4	6	-3	62*
O=C(Nc1ccc2c(c1)OCO2)N1C[C@@H]2N[C@H](C1)C2c1ccc(C=Cc2ccccc2)cc1 (stereo partly drawn)	79*	nt	-4	nt	nt
O=C(Nc1cccc(F)c1)N1CC(=O)N2[C@H](CO)[C@@H](c3ccc(Br)cc3)[C@H]2C1	12	nt	nt	nt	nt
OCCSc1nc(-c2ccccc2)nc2ccc(F)cc12	-6	0	-7	-2	nt
Cc1c(C(=O)NCc2ccc(Cl)c(Cl)c2)sc(=O)n1Cc1cccc(F)c1	-5	-5	19	39*	-15
COc1ccc(CN(C)C[C@H]2OCCCC[C@@H](C)Oc3ccc(NS(=O)(=O)c4ccc(Cl)cc4)cc3C(=O)N([C@@H](C)CO)C[C@@H]2C)cc1	51*	nt	-12	nt	-4
O=C(C[C@@H]1C[C@@H]2c3cc(NC(=O)Cc4ccncc4)ccc3O[C@@H]2[C@@H](CO)O1)NCC1CC1	-15	nt	-7	nt	12
CCc1cccc(NC(=O)c2cc(S(=O)(=O)N(C)C)ccc2N2CCCC2)c1	-9	39*	-2	-2	-5
COc1ccc(S(=O)(=O)N(C)C[C@@H]2Oc3ccc(NC(=O)Cn4cnnn4)cc3CC(=O)N([C@H](C)CO)C[C@@H]2C)cc1	-13	nt	nt	nt	2
CCOC(=O)[C@H]1[C@H]2COc3ccc(OC)cc3[C@@H]2N2C(=O)c3cc(OC)c(OC)cc3NC(=O)[C@@]12C	1	31*	4	-4	15
COc1cccc(S(=O)(=O)N(C)C[C@H]2Oc3cc(C#CCN(C)C)ccc3S(=O)(=O)N([C@H](C)CO)C[C@@H]2C)c1	-5	nt	nt	nt	-10
C[C@H]1CN([C@@H](C)CO)C(=O)c2cc(C#Cc3ccccc3F)cnc2O[C@H]1CN(C)C(=O)Cc1cccnc1	1	nt	nt	nt	-8
O=C(Nc1ccc2c(c1)OCO2)N1[C@@H]2CNC[C@H]1C2c1ccc(/C=C/c2ccccc2)cc1 (stereo partly drawn)	60*	nt	0	nt	nt
CC(=O)OC[C@@H]1CN(Cc2ccccc2)C[C@H](n2cnc3c(N(C)C(C)C)ncnc32)O1	-23	3	-4	45*	0
O=C(Nc1ccc(Cl)c(Cl)c1)N[C@@H]1CC[C@H](CCn2cc(C3CCCCC3)nn2)O[C@@H]1CO	13	nt	-10	nt	-4
SMILES	RAD52 inh	N-glyco inh	FN deposition inh	CaV13 ICDI inh	RAD54 branch
CC(CCc1ccccc1)NC(=O)c1ccc(NC(=O)c2ccccc2)cc1 (stereo not drawn)	-6	26*	8	-5	0
CC[C@H](C)[C@@H](C(=O)NCCCCCCCCCCC(=O)N1CCNCC1)n1cc(CCCCN=C(N)N)nn1	35	2	3	-8	10
COc1ccccc1CNc1nc(NCc2ccccc2)nc2ccsc12	-5	0	nt	-6	-3
COc1ccc(C[C@@H]2CCn3nncc3COC[C@H](CC(C)C)NC2=O)cc1	nt	nt	-18	nt	nt
CN1C(=O)c2cc(NC(=O)C3CCOCC3)ccc2OC[C@@H]2O[C@@H](CC(=O)O)CC[C@@H]21	7	nt	4	nt	7
COc1ccc(-c2nc3ccncc3[nH]2)cc1OC	nt	2	30*	-4	-4
C[C@H](CO)N1C[C@H](C)[C@@H](CN(C)Cc2ccccn2)Oc2ncc(C#Cc3cccc(F)c3)cc2C1=O	-17	nt	1	nt	3
CNC(=O)c1cccc(NC(=O)c2ccccc2OCc2ccccc2)c1	-13	27*	-18	-7	-4
COc1cccc(-c2ccc3c(c2)[C@@H]2[C@@H](CCN2C(=O)Nc2ccccc2OC)[C@@H](CO)N3C)c1	60*	nt	-9	nt	16
NNC(=O)c1ccc(OCC2CC(c3ccc(Cl)cc3)=NO2)cc1 (stereo not drawn)	-14	52*	-3	-18	0
O=C(C1CCC1)N1CC2(C1)[C@H](c1ccccc1)[C@@H](CO)N2CCC(F)(F)F	-14	nt	0	nt	nt
CCOc1ncccc1C(=O)N1CCN(c2cc(Cl)ccc2C)CC1	-14	30*	-9	-11	nt
CN1/C(=C/C=C(/C#N)C(N)=O)C(C)(C)c2ccccc21	nt	26*	nt	nt	-15
C[C@H]1CN([C@@H](C)CO)C(=O)Cc2cc(NC(=O)CCCN(C)C)ccc2O[C@@H]1CN(C)Cc1ccc(Oc2ccccc2)cc1	52*	nt	nt	nt	20
COc1ccc(NC(=O)N(C)C[C@H]2OCCCC[C@H](C)Oc3ccc(NC(=O)CCCN(C)C)cc3C(=O)N([C@H](C)CO)C[C@@H]2C)cc1	-28	nt	nt	nt	7
Nc1ccc(-c2nc3ccccc3[nH]2)cc1	-30	1	-11	14	38
C[C@@H]1CN([C@H](C)CO)C(=O)c2cc(NS(=O)(=O)c3ccc(Cl)cc3)ccc2O[C@@H](C)CCCCO[C@@H]1CN(C)CC1CCCCC1	nt	nt	nt	nt	4
CC(C)C#Cc1ccc([C@H]2[C@H](CO)N3C(=O)CN(C(=O)NC4CCCC4)C[C@@H]23)cc1	3	nt	-18	nt	nt
C[C@@H]1CCCCO[C@H](CN(C)S(=O)(=O)c2cccs2)[C@H](C)CN([C@H](C)CO)C(=O)c2cc(NS(C)(=O)=O)ccc2O1	11	nt	nt	nt	-2
C[C@H]1CN([C@@H](C)CO)C(=O)Cc2cc(NC(=O)NC3CCCCC3)ccc2O[C@@H]1CN(C)Cc1ccc2c(c1)OCO2	-1	nt	nt	nt	-4
O=C(C[C@H]1CC[C@H]2[C@@H](COC[C@@H](O)CN2S(=O)(=O)c2ccccc2)O1)NCCN1CCCCC1	0	nt	-7	nt	-1
